ChEMBL document CHEMBL5331102, “Novel S1R agonists counteracting NMDA excitotoxicity and oxidative stress: A step forward in the discovery of neuroprotective agents” (Eur J Med Chem, 2023)
Converted amounts (≈) assume the structure as drawn. The source made the active and inactive calls. The rule behind the calls is not given here.

Key:
[1] = molecular target: Sigma non-opioid intracellular receptor 1 (Homo sapiens, UniProt Q99720); assay: Displacement of [3H]-(+)-pentazocine from sigma 1 receptor (unknown origin) at 25 nM by scintillation counting analysis; conditions: filed as agonist
Summary of the method: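 Single-concentration screen at 25 nM test compound against [3H](+)pentazocine (15 nM) at S1R; scintillation counting; result given as % inhibition of control specific binding, i.e. 100 minus measured/control specific binding ×100.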

[2] = Selectivity index, ratio of Ki for displacement of [3H]DTG from sigma 2 receptor (unknown origin) to Ki for displacement of [3H]-(+)-pentazocine from sigma 1 receptor (unknown origin)
PC-12 [3] = assay: Neuroprotective activity in rat PC12 cells assessed as induction of NGF-mediated neurite outgrowth at 0.1 to 5 uM by neurite outgrowth assay; assay type: functional, cell-based; conditions: dose 0.1-5 µM
Summary of the method: (§1)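 PC12 cells stimulated with NGF (2.5 nM) and treated with compound up to 5 μM, alone or after pre-treatment with S1R antagonist NE-100 (3 μM); read-out is percentage of cells bearing neurite sprouts; mean ± SEM of three independent experiments.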

SH-SY5Y [4] = assay: Cytotoxicity against human SH-SY5Y cells assessed as cell death at 0.1 to 50 uM incubated for 72 hrs by MTT assay; assay type: toxicity, cell-based; conditions: dose 0.1-50 µM
Summary of the method: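 SH-SY5Y cells kept in DMEM/10% FBS, 2 mM glutamine, 37 °C, 5% CO2; ~7000 cells/well, after 1 day given compound (six concentrations, 0.1–100 μM; DMSO stocks 10 mM) in 2% FBS medium for 72 h. MTT (0.5% w/v, 2 h), formazan dissolved in DMSO, absorbance read; triplicates, % of untreated control.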

PC-12 [5] = assay: Neuroprotective activity in rat PC12 cells assessed as induction of NGF-mediated neurite outgrowth at 0.1 to 5 uM in presence of NE-100 by neurite outgrowth assay; assay type: functional, cell-based; conditions: dose 0.1-5 µM; summary of the method: as §1
SH-SY5Y [6] = assay: Neuroprotective activity in human SH-SY5Y cells assessed as prevention of rotenone induced cell damage by measuring cell viability at 1 uM incubated for 24 hrs in presence of rotenone by MTT assay; assay type: functional
Summary of the method: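 SH-SY5Y cells co-exposed 24 h at 37 °C to rotenone 25 μM and compound at 1.0 or 5.0 μM in 2% FBS medium; viability by MTT, mean ± SD of three independent experiments.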

SH-SY5Y [7] = assay: Neuroprotective activity in human SH-SY5Y cells assessed as prevention of rotenone induced cell damage by measuring cell viability at 1 uM preincubated with PB212 for 1hrs followed by compound addition in presence of rotenone and measured after 24 hrs by MTT assay; assay type: functional, cell-based
Summary of the method: (§2)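 SH-SY5Y cells pre-incubated 1 h with S1R antagonist PB212 (5 μM), then treated with compound (1 or 5 μM) plus PB212 (5 μM) and either rotenone 25 μM or NMDA 250 μM for 24 h; viability by MTT; two-way ANOVA with Bonferroni post hoc test.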

SH-SY5Y [8] = assay: Neuroprotective activity in human SH-SY5Y cells assessed as prevention of NMDA induced cytotoxicity by measuring cell viability at 0.1 to 5 uM incubated for 24 hrs in presence of NMDA by MTT assay; assay type: functional, cell-based; conditions: dose 0.1-5 µM
Summary of the method: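 SH-SY5Y cells (~7000/well) co-incubated 24 h at 37 °C in 2% FBS medium with toxic stimulus (NMDA 250 μM or oligomycin 2.5 μM) plus compound at 0.1–5 μM. Viability by MTT, expressed as % of control.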

SH-SY5Y [9] = assay: Neuroprotective activity in human SH-SY5Y cells assessed as prevention of NMDA induced cytotoxicity by measuring cell viability at 1 uM preincubated with PB212 for 1hrs followed by compound addition in presence of NMDA and measured after 24 hrs by MTT assay; assay type: functional, cell-based; summary of the method: as §2
PANC-1 = assay: Cytotoxicity against human PANC-1 cells assessed as reduction in cell survival rate at <=10 uM incubated for 24 to 72 hrs by MTT assay; assay type: toxicity, cell-based; conditions: panc-1, 10 µM, time 24-72 hrs
Summary of the method: (§3)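 Cancer lines grown in Ham's F-12K or DMEM with 10% FBS, used in exponential growth; seeded 2500 cells/well, exposed to 0.1–100 μM for 24, 48 and 72 h continuous. Viability by CellTiter 96 AQueous One (tetrazolium) absorbance at 490 nm; three independent experiments in quadruplicate, % survival vs untreated.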

LoVo = assay: Cytotoxicity against human LoVo cells assessed as reduction in cell survival rate at <=10 uM incubated for 24 to 72 hrs by MTT assay; assay type: toxicity, cell-based; conditions: time 24-72 hrs; summary of the method: as §3
[10] = Thermodynamic solubility of the compound in HC1/KCl buffer at pH 1.2 incubated for 24 hrs; assay type: physicochemical; conditions: HCl/KCl buffer, read-out: Therm_solubility
Summary of the method: (§4)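 10 mM DMSO stock diluted 1:100 into buffer (HCl/KCl pH 1.2; KH2PO4/NaOH pH 6.8; KH2PO4/Na2HPO4 pH 7.4), 1% v/v DMSO final; shaken 24 h at 1200 rpm, filtered through 0.45 μm polycarbonate membrane, filtrate diluted 1:1 with MeOH and analysed.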

[11] = Thermodynamic solubility of the compound in KH2PO4/NaOH buffer at pH 6.8 incubated for 24 hrs; assay type: physicochemical; conditions: read-out: Therm_solubility; summary of the method: as §4
[12] = Dissociation constant, pKa of the compound; assay type: physicochemical
[13] = Toxicity in Zebrafish embryos assessed as morphological abnormality at 0.1 to 50 uM incubated for 5 days by Teratogenic test; design: species or system Danio rerio, Embryo; conditions: in vivo, 120 h, dose 0.1-50 µM, time 5 day
Summary of the method: (§5)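 Tg(GFAP:GFP) zebrafish embryos from 2 female × 1 male matings, 8 embryos per control or concentration, exposed from 1 h post-fertilization and kept at 28 °C for about 5 days without medium change. At 5 dpf (120 h) mortality and developmental abnormalities (tail shape, heart, pigmentation) were scored, with morphology given a severity score.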

[14] = Toxicity in Zebrafish embryos assessed as decrease in embryo vitality rate at 10 to 50 uM incubated for 5 days by Teratogenic test; design: species or system Danio rerio; conditions: in vivo, 120 h, dose 10-50 µM, time 5 day; summary of the method: as §5
[15] = Toxicity in Zebrafish embryos assessed as increase in embryo vitality structure damage at 10 to 50 uM incubated for 5 days by Teratogenic test; design: species or system Danio rerio; conditions: in vivo, 120 h, dose 10-50 µM, time 5 day; summary of the method: as §5
[16] = Toxicity in Zebrafish embryos assessed as death at 10 uM incubated for 5 days by Teratogenic test; design: species or system Danio rerio, Embryo; conditions: in vivo, time 5 day, read-out: Activity; summary of the method: as §5
[17] = Toxicity in Zebrafish embryos assessed as morphological abnormality by observing short and up-curved tail at 10 uM incubated for 5 days by Teratogenic test; design: species or system Danio rerio; conditions: in vivo, 120 h, time 5 day
Summary of the method: (§6)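 Tg(GFAP:GFP) zebrafish embryos, 8 per group, exposed from 1 h post-fertilization to increasing compound concentrations at 28 °C for about 5 days without medium change; mortality, developmental defects and morphology score assessed at 5 dpf.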

[18] = Toxicity in Zebrafish embryos assessed as morphological abnormality by observing enlarged volume of heart at 10 uM incubated for 5 days by Teratogenic test; assay type: tissue-based, Danio rerio; conditions: in vivo, 120 h, time 5 day; summary of the method: as §6
[19] = Toxicity in Zebrafish embryos assessed as death at 50 uM incubated for 5 days by Teratogenic test; design: species or system Danio rerio, Embryo; conditions: in vivo, 120 h, time 5 day; summary of the method: as §5
[20] = Toxicity in Zebrafish embryos assessed as variation in embryo morphology score at 1 uM incubated for 5 days by Teratogenic test; design: species or system Danio rerio; conditions: in vivo, 120 h, time 5 day; summary of the method: as §6
SH-SY5Y [21] = assay: Cytotoxicity against human SH-SY5Y cells assessed as cell viability at 100 uM incubated for 72 hrs by MTT assay

Chain of Sigma non-opioid intracellular receptor 1 (Q99720 whole entry): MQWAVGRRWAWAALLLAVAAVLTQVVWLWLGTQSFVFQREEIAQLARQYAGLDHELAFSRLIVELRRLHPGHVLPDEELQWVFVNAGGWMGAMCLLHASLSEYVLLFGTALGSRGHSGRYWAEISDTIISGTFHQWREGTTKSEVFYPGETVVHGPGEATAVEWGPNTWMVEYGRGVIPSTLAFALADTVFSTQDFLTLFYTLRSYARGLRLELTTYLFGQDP

c1ccc(CC2CCN(CCCOc3ccccc3)CC2)cc1
Activity [1]: > 95% | Ratio Ki [2]: 80 | Activity (PC-12 [3]): Dose-Dependent Effect | Activity (SH-SY5Y [4]): Non-Toxic | Activity (PC-12 [5]): inactive | Activity (SH-SY5Y [6]): 68% | Activity (SH-SY5Y [7]): inactive | Activity (SH-SY5Y [8]): Active | Activity (SH-SY5Y [9]): inactive | Activity (PANC-1): Non-Toxic | Activity (LoVo): Non-Toxic | solubility thermodynamic at 24 h [10]: 2800 µg/mL (≈ 9.05 mM) | solubility thermodynamic at 24 h [11]: 2800 µg/mL (≈ 9.05 mM) | pKa [12]: 9.26 | Activity [13]: Toxic | Activity [14]: Toxic | Activity [15]: Toxic | mortality at 120 h, 10 µM [16]: 100% | Activity [17]: Toxic | Activity [18]: Toxic | Activity [19]: Toxic | Activity [20]: Non-Toxic | Activity (SH-SY5Y [21]): 82%

c1ccc(CC2CCN(CCOc3ccccc3)CC2)cc1
Activity [1]: > 95% | Ratio Ki [2]: 77 | Activity (PC-12 [3]): Dose-Dependent Effect | Activity (SH-SY5Y [4]): Non-Toxic | Activity (PC-12 [5]): inactive | Activity (SH-SY5Y [6]): 65% | Activity (SH-SY5Y [7]): inactive | Activity (SH-SY5Y [8]): Active | Activity (SH-SY5Y [9]): inactive | Activity (PANC-1): Non-Toxic | Activity (LoVo): Non-Toxic | solubility thermodynamic at 24 h [10]: 7800 µg/mL (≈ 26.4 mM) | solubility thermodynamic at 24 h [11]: 7800 µg/mL (≈ 26.4 mM) | pKa [12]: 8.56 | Activity [13]: Toxic | Activity [14]: Toxic | Activity [15]: Toxic | mortality at 120 h, 10 µM [16]: 50% | Activity [17]: 75% | Activity [18]: 100% | Activity [19]: Toxic | Activity [20]: Non-Toxic | Activity (SH-SY5Y [21]): 76%
